The list is not random: actives were taken first. Their share in the collection is about 2.2%.
M5 antag = antagonists of human muscarinic M5 receptor (CHRM5) | P08912 | CHO-hM5 cells, Fluo-8 calcium fluorescence, ACh EC80 | inhibition, % at 3 µM | actives 0.59% (n = 360,000) | AID 624040;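 active means inhibition above a per-plate cutoff, the mean of that plate's test compounds plus 3 SD, cut at about 27% in these data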;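 further: 0% = acetylcholine EC80 with DMSO and 100% = DMSO without agonist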
Target sequence (P08912 whole entry, looked up): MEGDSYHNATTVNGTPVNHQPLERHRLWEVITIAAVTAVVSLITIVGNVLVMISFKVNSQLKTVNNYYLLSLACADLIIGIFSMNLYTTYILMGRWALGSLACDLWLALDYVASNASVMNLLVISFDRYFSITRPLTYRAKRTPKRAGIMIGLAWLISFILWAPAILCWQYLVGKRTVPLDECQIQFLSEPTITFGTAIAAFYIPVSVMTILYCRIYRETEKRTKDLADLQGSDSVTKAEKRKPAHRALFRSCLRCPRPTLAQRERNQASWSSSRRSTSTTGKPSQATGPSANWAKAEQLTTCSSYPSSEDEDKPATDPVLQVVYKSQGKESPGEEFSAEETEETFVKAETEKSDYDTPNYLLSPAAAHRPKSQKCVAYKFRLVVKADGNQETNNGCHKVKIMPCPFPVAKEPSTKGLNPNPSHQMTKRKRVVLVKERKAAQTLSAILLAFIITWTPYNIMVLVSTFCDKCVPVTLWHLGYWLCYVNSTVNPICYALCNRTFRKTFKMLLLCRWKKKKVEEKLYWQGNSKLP
CHRM1 PAM = potentiates human M1 receptor response to acetylcholine. CHO-K1 hM1, Fluo-8 calcium fluorescence, ACh EC20; 0% = ACh EC20, 100% = maximal ACh. activation, % at 3 µM. actives 0.088% (n = 360,000). AID 588819; in the data active means activation above about 19%, passing the limit was not always enough
M1 ag = agonists of human M1 muscarinic receptor; actives 0.33% (n = 360,000); activation, % at 3 µM; CHO-K1 hM1, Fluo-8 calcium fluorescence, agonist mode; 0% DMSO, 100% acetylcholine EC100; P11229;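 active means activation above the run's mean compound activation plus 3 SD, cut at about 16% in these data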;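 further: peak over basal fluorescence ratio within a 140 s kinetic read after compound addition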
CHRM5 agonist = agonists of human muscarinic M5 receptor (CHRM5). actives 0.19% (n = 360,000). CHO-K1 hM5 cells, Fluo-8 calcium fluorescence; 0% DMSO wells, 100% maximal acetylcholine response. activation, % at 3 µM. P08912;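 active means activation above the run's mean over test compounds plus 3 SD, cut at about 23% in these data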;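 further: signal is peak over basal fluorescence ratio across the kinetic read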
M5 PAM = CHRM5 positive allosteric modulation | P08912 | CHO-K1 hM5, Fluo-8 calcium, ACh EC20 PAM; 0% = ACh EC20, 100% = ACh EC100 | activation, % at 3 µM | actives 0.3% (n = 360,000);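 active means activation above the run cutoff, the mean activation of all test compounds plus 3 SD, cut at about 18% in these data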
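Assay system: CHO-K1 hM5 cells. Also added: acetylcholine at EC20 concentration, added after compound. Dosing: 3 µM, single dose. Times: compound preincubation 140 s before EC20 acetylcholine addition. Signal: Fluo-8 calcium fluorescence. Measure: % activation relative to EC20 and EC100 ACh responses. Repeats: singlicate, one well per test compound.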
CHRM1 antagonist = human CHRM1 antagonism | actives 1.3% (n = 360,000) | AID 588852 | CHO-K1 hM1, Fluo-8 calcium fluorescence, ACh EC80 antagonist | inhibition, % at 3 µM | P11229;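 active means percent inhibition above its own plate's cutoff, namely the mean of that plate's compound wells plus 3 SD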;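 further: peak over basal fluorescence ratio during 140 s after agonist addition; 0% = ACh EC80 plus DMSO and 100% = DMSO alone without agonist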
An asterisk follows results filed as active; / = not tested or not shown.

SMILES	M5 antag	CHRM1 PAM	M1 ag	CHRM5 agonist	M5 PAM	CHRM1 antagonist
COc1ccc(/C=N/NC(=O)c2ccc(CN3C(=O)c4cccc5cccc3c45)cc2)cc1O	3	1	23*	-6	-9	0
CC(=O)N(C)c1ccc(NC(=O)Nc2ccc(C)c(C)c2)cc1	29*	-18	1	4	-19	27*
O=S(=O)(NCC(c1ccc2c(c1)OCO2)N1CCOCC1)c1ccc(Br)cc1 (stereo unspecified)	1	3	-1	-4	-5	-9
O=C(Nc1nnc(-c2ccco2)o1)C1CCCCC1	6	3	-1	2	-10	-7
COc1ccc(/C=C2\SC(=S)N(c3cccnc3)C2=O)cc1	-7	2	4	3	5	3
O=C(NCc1ccco1)c1cccc2c(-c3ccc(F)c(F)c3)coc12	2	-3	-5	-1	-4	-8
Nc1ncnc2c1ccn2[C@H]1CN(Cc2ccc3c(c2)OCO3)C[C@@H](COC(=O)c2ccccc2)O1	-5	9	-3	-2	-1	-20
CCOc1ccccc1OCCN1CCC(Cc2ccccc2)CC1	-2	-9	-9	-2	-3	9
O=C(Nc1cccc(N2C(=O)C3C4C=CC(C4)C3C2=O)c1)c1cccs1 (stereo unspecified)	10	5	0	3	-4	-5
CCN(CC(=O)Nc1ccc([N+](=O)[O-])cc1OC)CC(=O)NC(C)(C)C	-5	6	-6	0	-2	-4
O=C(CN1CCCC1)Nc1ccc(Br)cc1[N+](=O)[O-]	11	8	-7	-4	-1	-11
CCCCn1c(-c2ccco2)nc2ccccc2c1=O	1	-3	-5	-1	-1	-16
CN(CCO)c1ccc(-c2n[nH]c(=O)c3ccccc23)cc1[N+](=O)[O-]	5	3	0	1	-4	-4
CCOC(=O)N1CCC(N2CCN(CCC(C)C)C(CCO)C2)CC1 (stereo unspecified)	-3	-21	-9	-10	-3	41*
COc1cccc(C(=O)c2cc3cc(Cl)ccc3[nH]2)c1	2	3	-1	-2	-2	-17
O=C1/C(=C\c2ccc(O)cc2)SC(=S)N1c1cccnc1	16	-10	17*	9	-12	19
CCN(CC)CCOC(=O)CCc1cccc2ccccc12	-3	-13	-3	-12	-15	11
O=C(NC(=S)NN1CCCCC1c1cccnc1)c1ccc(Cl)cc1Cl (stereo unspecified)	-14	11	-2	2	22*	-7
O=[N+]([O-])c1ccc(N2CCN(Cc3ccccc3)CC2)c2c1no[n+]2[O-]	23	-25	1	4	-26	35*
COc1cc(OC)cc(-c2n[nH]c(=S)n2-c2ccc3c(c2)OCCO3)c1	-6	-14	-4	-4	3	26*
COc1ccc(CNS(=O)(=O)c2ccc3c(c2)N(C)CCO3)cc1	29*	8	-1	-3	-11	-4
CN1C(=O)S/C(=C/c2cccnc2)C1=O	-1	4	-4	2	-4	-8
Clc1ccc(-c2cnc3n2CCCCC3)cc1	8	-22	-7	-11	-28	41*
O=C(c1cc(COc2ccc3ncccc3c2)on1)N1CCCC1	9	2	6	1	-20	8
O=C(Nc1ccccc1C(=O)Nc1nnc(C(F)(F)F)s1)c1ccccc1	36*	-12	8	1	-24	18
SMILES	M5 antag	CHRM1 PAM	M1 ag	CHRM5 agonist	M5 PAM	CHRM1 antagonist
CCOC(=O)c1ccc(NC(=O)Nc2ccc(F)cc2)cc1	24	-15	10	5	-18	21*
CSc1ncccc1C(=O)OCC(=O)N(C)c1c(N)n(Cc2ccccc2)c(=O)[nH]c1=O	7	-3	-2	0	1	7
COc1ccc2cc1Oc1ccc(cc1)CC1c3c(cc(OC)c4c3Oc3cc5c(cc3O4)CCNC5C2)CCN1C (stereo unspecified)	4	-35	-12	2	-8	91*
COc1ccc(NS(=O)(=O)c2ccc(NC(=S)NC(=O)C(C)C)cc2)cc1	6	4	19*	19	-9	2
C[C@@H](CN1CCC[C@H]1CN1C(N)=NC[C@@H]1Cc1ccccc1)N1C[C@@H](Cc2ccccc2)N(CCc2ccc(Cl)c(Cl)c2)C1=N	39*	-29	-8	-12	-39	68*
CCNC(=O)C1CCCN(c2nc(C)cc(C)n2)C1 (stereo unspecified)	-3	6	-3	0	1	-6
FC(F)(F)Oc1ccccc1C(c1nnnn1C1CCCC1)N1CCN(C/C=C/c2ccccc2)CC1 (stereo unspecified)	64*	-25	-4	-8	-22	56*
Cc1ccc(-c2csc3ncnc(Cl)c23)cc1	-1	-5	-8	-6	-2	4
CC1Cc2ccccc2N1S(=O)(=O)c1cnc[nH]1 (stereo unspecified)	-4	3	-3	5	43*	1
CCCCn1c(N)c(N(CCC(C)C)C(=O)c2ccc3ccccc3c2)c(=O)[nH]c1=O	8	2	-5	1	-3	11
O=C(Nc1ccc(Cl)c(S(=O)(=O)N2CCOCC2)c1)[C@@H]1CCCN1C(=O)c1cccs1	1	-2	-7	-3	4	5
COc1ccc(/C=C/C(=O)NC(=S)N2CCN(c3ccccn3)CC2)cc1OC	19	-6	-3	-3	-14	18
COC(=O)c1ccc(NC(=O)Nc2ccc(F)c(Cl)c2)cc1	31*	-19	7	15	-21	32*
CCOC(=O)Cc1csc(NC(=O)Nc2ccc(Cl)cc2)n1	27	-11	7	11	-28	32
CC1(C(=O)NCc2ccccn2)CCN1C(=O)Cc1ccc(Cl)cc1Cl (stereo unspecified)	2	3	-3	-1	1	0
COc1cc(/C=N/NC(=O)c2ccncc2)ccc1Oc1ccc([N+](=O)[O-])cn1	-14	10	-5	3	18*	-7
Cc1nc2c(-c3ccccc3)c(C)nn2c(C)c1CCC(=O)NCc1ccco1	7	6	-1	-3	-8	-9

Screening data (PubChem)
